Reference: ChEMBL document CHEMBL6134796, “Development and Evaluation of Indole-Based Phospholipase D Inhibitors for Lung Cancer Immunotherapy” (J Med Chem, 2025)
pIC50: −log10 of the molar value. Calls of active or inactive are those of the source. The rule behind the calls is not given here.

Assays:
HCC44 = test: Cytotoxicity against human HCC44 cells assessed as inhibition of cell growth incubated for 48 hrs by WST-1 assay; type: functional, cell-based; conditions: HCC44, 48 h
Outline: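 WST-1 viability assay. Cells seeded at 5 × 10^3 per well and incubated 24 h at 37 °C, then exposed to drug for 48 h. Absorbance read at 450 nm, in triplicate. IC50 taken as the concentration giving 50% growth inhibition versus control.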

Calu-6 = test: Cytotoxicity against human Calu-6 cells assessed as inhibition of cell growth incubated for 48 hrs by WST-1 assay; type: functional, cell-based; conditions: Calu-6, 48 h
[1] = test system: Lewis lung carcinoma cell line; test: Antitumor activity against mouse Lewis lung carcinoma cell line allografted in male C57BL/6 mouse model assessed as recovery of spleen weight at 10 mg/kg, po measured every other day for 3 weeks; type: functional, organism-based
Outline: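 Syngeneic model: 6-week-old male C57BL/6 mice given 3 × 10^5 LLC cells in 50 μL PBS subcutaneously in the flank. At day 7, mice were randomized to vehicle PO daily or 10 mg/kg PO every other day for 3 weeks. Caliper volume was taken every 2 days as ([…])/2, with tumor weight at end. Spleen size and weight were recorded. Ki67 and cleaved caspase-3 were scored by IHC (DAB, hematoxylin).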

A549 [2] = test: Induction of apoptosis in human A549 cells assessed as increase in caspase-3 activity measured up to 48 hrs in presence of gemcitabine […]; type: functional, cell-based
Outline: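 A549 cells given compound, gemcitabine, or both. Apoptosis assessed by PI staining, annexin V flow cytometry, cleaved PARP immunoblot, and caspase-3 activity. For caspase-3: drugs at 10 μM for 48 h, then 1 μM NucView 488 substrate for 30 min, with 1 μM Hoechst 33342, read by plate fluorescence.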

[3] = target: T1, Phospholipase D1 (Homo sapiens) (UniProt Q13393); test: Binding affinity to PLD1 in human A549 cells assessed as protection against pronase E-mediated proteolysis at 2 to 20 uM incubated for 1 hr by DARTS assay; type: cell-based; conditions: dose 2-20 µM
T1 sequence (whole entry): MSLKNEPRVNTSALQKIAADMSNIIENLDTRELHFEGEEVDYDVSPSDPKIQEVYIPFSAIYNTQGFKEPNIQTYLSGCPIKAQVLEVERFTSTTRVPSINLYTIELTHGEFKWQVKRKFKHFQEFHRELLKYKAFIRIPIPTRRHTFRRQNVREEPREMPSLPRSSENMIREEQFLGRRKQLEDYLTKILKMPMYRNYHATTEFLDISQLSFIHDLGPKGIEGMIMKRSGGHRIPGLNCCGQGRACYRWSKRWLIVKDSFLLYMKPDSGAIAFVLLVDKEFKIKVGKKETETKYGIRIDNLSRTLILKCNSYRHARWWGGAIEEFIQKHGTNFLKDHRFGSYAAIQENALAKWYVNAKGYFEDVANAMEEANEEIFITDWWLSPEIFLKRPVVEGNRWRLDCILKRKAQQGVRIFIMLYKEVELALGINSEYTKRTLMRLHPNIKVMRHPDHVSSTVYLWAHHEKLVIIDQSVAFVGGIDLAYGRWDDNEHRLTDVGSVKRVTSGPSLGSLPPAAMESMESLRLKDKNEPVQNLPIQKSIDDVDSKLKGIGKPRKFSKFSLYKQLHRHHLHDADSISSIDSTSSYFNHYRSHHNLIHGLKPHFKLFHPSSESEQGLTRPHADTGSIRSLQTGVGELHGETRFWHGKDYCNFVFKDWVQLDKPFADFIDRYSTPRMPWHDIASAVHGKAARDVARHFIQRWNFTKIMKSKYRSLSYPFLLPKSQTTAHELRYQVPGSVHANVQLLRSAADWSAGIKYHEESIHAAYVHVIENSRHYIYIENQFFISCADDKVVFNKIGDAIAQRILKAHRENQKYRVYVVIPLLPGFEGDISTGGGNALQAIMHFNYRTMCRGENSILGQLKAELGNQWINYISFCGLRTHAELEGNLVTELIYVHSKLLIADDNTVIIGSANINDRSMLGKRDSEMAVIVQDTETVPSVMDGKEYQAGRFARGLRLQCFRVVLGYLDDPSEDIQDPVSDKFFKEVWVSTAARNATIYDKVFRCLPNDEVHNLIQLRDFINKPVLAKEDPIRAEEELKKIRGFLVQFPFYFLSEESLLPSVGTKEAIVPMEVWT
Outline: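 A549 lysates made in buffer with protease and phosphatase inhibitors. Lysates were incubated with compound for 1 h at room temperature, then digested with Pronase for 10 min at RT. Digestion was quenched in SDS loading buffer by boiling 5 min. PLD1 and β-tubulin were detected by immunoblot.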

A549 [4] = test: Upregulation of CRT expression in human A549 cells by flow cytometry analysis; type: functional, cell-based
Outline: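 A549 cells treated with compound; surface "eat-me" and "don't eat-me" signal proteins measured by flow cytometry; at least three independent experiments, mean ± SEM.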

**Q.** Which results are given for `O=C(CCc1c[nH]c2ccccc12)Nc1cc(C(F)(F)F)cc(C(F)(F)F)c1`?
**A.** pIC50 (HCC44): 4.65; pIC50 (Calu-6): 4.72; Activity [1]: Active; Activity (A549 [2]): Active; Activity [3]: Active; Activity (A549 [4]): Active
